# H69AR growth 86K = growth inhibitors of human H69AR lung tumor cells; viability, % at 10 µM; H69AR lung tumor viability, ATP luminescence, 72 h; hits give low values; 85,000 tested, 6% active;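 active means viability at or below 40%; inactive means viability above 40%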;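 further: multidrug resistant small cell line overexpressing MRP-1 efflux transporter; 100% = mean luminescence of untreated control wells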
# PTEN del growth = PTEN-deleted cell growth suppression. HCT116 PTEN-null viability, CellTiter-Glo, 60 h; hits give low values. viability, % at 10 µM. 140,000 tested, 1.2% active. AID 827;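 active means viability at or below a set limit, 4 SD under the median of all tested compounds, cut at about 3.7% in these data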;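 further: PTEN knockout HCT116 line with beta catenin targeted HCT116 as companion control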
# Lung fibro prol = blocks proliferation of human lung fibroblasts. LL 47 human lung fibroblast viability, ATP luminescence; hits give low values. viability, % at 10 µM. 85,000 tested, 1.1% active. AID 719;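 active means viability at or below 50% in the single dose screen; inactive means viability above 50%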;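 further: compound exposure lasted 72 h before the ATP readout; 100% = median luminescence of untreated cell-only wells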
#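 Test system: LL 47 human lung fibroblasts / Incubation: 72 h compound exposure at 37 °C after overnight plating / Technique: luminescent ATP detection, CellTiter-Glo / Compound dosing: 0.1% DMSO in all compound wells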
# bCat KO growth = beta-catenin-lacking colon tumor cell growth suppression | HCT116 beta-catenin knockout viability, CellTiter-Glo, 60 h; hits give low values | viability, % at 10 µM | AID 818 | 140,000 tested, 1.5% active;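 active means viability at or under a set limit, the compound median less 4 SD, cut at about 6% in these data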;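 further: 0% = Hyamine 1622 control at 20 µM and 100% = untreated cell control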
# Cav3 T inh = human Cav3.2 channel inhibition, primary screen | B-score at 10 µM | 100,000 tested, 4% active | Cav3.2-expressing cells, Fluo-4 calcium fluorescence FDSS; hits give low values | O95180;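 active means single-dose well whose peak fluorescence ratio is a statistical outlier from its plate by either plate-standardised score or position-corrected B-score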
# HUVEC inhibit = blocks proliferation of human endothelial cells; viability, % at 10 µM (by protocol); 86,000 tested, 1.1% active; HUVEC proliferation, CellTiter-Glo luminescence, 72 h; hits give low values; AID 648;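 active means viability at or below 30%; inactive means viability above 30%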;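 further: 100% = median luminescence of DMSO-only cell control wells on each plate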
# Starred values were filed as active, the others as inactive; . = not tested or not shown. In the library only some 7.1% were active in any assay of this set; here they are far more common.
SMILES,H69AR growth 86K,PTEN del growth,Lung fibro prol,bCat KO growth,Cav3 T inh,HUVEC inhibit
CCc1cc[n+](C2=C([O-])c3ccccc3C(=O)/C2=N\S(=O)(=O)c2cccs2)cc1,.,3.2*,.,2.8*,.,.
Cn1cnnc1SCC(=O)c1cc2ccccc2oc1=O,76.5,90.8,89.3,92.9,-0.0999,88.4
Nc1nonc1NC(=O)NN=C1CCCCC1,.,107.9,.,99.0,.,.
O=C1Nc2ccccc2C12OCC1(CO2)COC2(OC1)C(=O)Nc1ccccc12 (centres undefined),83.6,68.7,97.8,77.0,-0.865,78.9
c1cncc(-c2nnc(-c3cccnc3)nn2)c1,3.7*,1.6*,58.6,1.7*,.,3.9*
COCCNc1oc(-c2ccc(Cl)cc2)nc1C#N,95.8,81.5,108.2,76.5,-0.108,97.7
N#CC1=C(N)Nc2ncnn2C1c1ccc(F)cc1 (centres undefined),.,105.9,.,93.2,.,.
O=C(CNC(=O)c1ccccc1Cl)N/N=C/c1ccc([N+](=O)[O-])s1,.,14.3,.,10.9,.,.
O=C(CN1CCN(c2cccc(C(F)(F)F)c2)CC1)Nc1cccc(C(F)(F)F)c1,95.6,76.1,102.9,82.7,-5.46*,94.3
CN1CCN(C2=C(Cl)C(=O)C(c3cnc(N4CCCCC4)s3)=C(Cl)C2=O)CC1,1.6*,1.6*,5.8*,1.7*,1.03,69.5
O=C(C1CCC(Cn2c(=O)[nH]c3ccccc3c2=O)CC1)N1CCN(c2ccccc2)CC1 (centres undefined),84.4,78.7,76.1,93.4,.,66.3
Cc1cc(C(=O)NC2CCCc3ccccc32)no1 (centres undefined),94.8,102.6,89.6,105.5,0.319,92.8
COc1ccc(/C=C/C(=O)c2cc(F)ccc2OC(=O)c2ccccc2)cc1OC,.,.,.,.,-3.5,.
Cc1ccc(C(=O)Nc2ccc(Cl)cn2)cc1,24.5*,40.1,79.0,44.3,-0.0414,63.5
Cn1c(CCN2CCN(c3ccccc3)CC2)nc2cc(NC(=O)c3ccco3)ccc21,21.2*,64.7,96.5,78.4,.,88.0
COc1cc(CNCCN2CCOCC2)ccc1OCc1ccc(Cl)cc1,.,71.9,.,74.8,-0.0026,.
Cc1c(C(=O)NN2CCCCC2)nn(-c2ccc(Cl)cc2Cl)c1-c1ccc(I)cc1,.,.,.,.,-4.91*,.
CCN(CC)CC(=O)Nc1ccc(-c2nc3cc(NC(=O)CN(CC)CC)ccc3o2)cc1,61.3,7.0,43.6*,7.6,0.0192,105.5
CCc1ccc(C(C)NC(=O)c2ncn[nH]2)cc1 (centres undefined),.,104.3,.,97.5,.,.
CC(C)N(Cc1nc(-c2ccc(Cl)cc2)no1)C(=O)CCCN1C(=O)c2ccccc2C1=O,110.8,73.8,99.9,82.1,-5.01*,96.5
CCOC(=O)N1C2=NC(C(=O)OC)=C(C(=O)OC)[C@@H]3N(C)c4ccccc4[C@]23C[C@H]1C(=O)OC,.,.,.,.,0.385,.
CCN1CCN(CCn2c(=S)[nH]c3ccccc3c2=O)CC1,90.0,102.2,105.2,102.9,0.651,104.7
Cc1[nH][nH]c(=O)c1C(c1ccc(-c2ccc(Cl)c(Cl)c2)o1)c1c(C)[nH][nH]c1=O,29.5*,43.0,68.8,48.5,.,37.8
COc1ccc2oc(C(=O)c3ccccc3)c(NC(=O)CN3CCN(C)CC3)c2c1,0.7*,1.6*,53.8,1.4*,1.76,32.0
CCOc1ccc2c(c1)C(=NNC(=O)c1ccncc1)c1cc(OCC)ccc1-2,.,2.4*,.,3.7*,.,.
SMILES,H69AR growth 86K,PTEN del growth,Lung fibro prol,bCat KO growth,Cav3 T inh,HUVEC inhibit
CN1C(=O)c2ccccc2OC1(C)Cc1ccccc1 (centres undefined),.,88.2,.,88.1,.,.
Cc1cc(C=O)c2c(c1)C=CC1(Oc3ccccc3C(=O)N1C)O2 (centres undefined),21.6*,57.6,95.0,56.8,.,80.0
CCCCNC(=O)NCc1cnn(C)c1C,.,91.6,.,98.1,.,.
CCOC(=O)C1=C(C)N(Cc2ccccc2)C(=O)NC1c1ccc(OC)cc1 (centres undefined),91.1,90.0,87.2,91.2,-5.83*,90.4
Cc1nn(C2CCCCC2)c(N)c1-c1ccccc1,114.0,102.0,97.4,90.5,-3.37*,100.1
COc1cccc(NC(=O)CN2CCN(c3ccc(F)cc3)CC2)c1,28.0*,90.0,95.4,100.1,.,109.0
O=C(/C=C/c1ccc(Br)cc1)N1CCN(c2cccc(C(F)(F)F)c2)CC1,.,69.2,.,65.7,.,.
CC[n+]1c(/C=C/c2ccc(N(C)C)cc2)ccc2ccccc21,.,2.1*,.,3.4*,.,.
CC1CCC(NC(=O)c2ccc3c(c2)S(=O)(=O)c2ccccc2C3=O)CC1 (centres undefined),.,.,.,.,0.34,.
COc1ccc(-n2c(Cc3cccn3C)nnc2SCC(=O)NCCc2ccccc2)cc1,.,94.2,.,92.8,-1.85,.
Cc1nc(NCc2ccco2)c2oc3ccccc3c2n1,.,81.1,.,88.0,.,.
CN(C)C=NC(=O)c1ccc(N2CCN(c3ncc(C(F)(F)F)cc3Cl)CC2)cc1,47.0,31.7,92.7,45.0,-0.475,94.9
O=C(COC(=O)c1ccccc1NCc1ccco1)Nc1ccc2c(c1)OCO2,67.5,89.4,97.4,90.0,-0.53,83.6
CC(=O)NC1CC(C)(C)N(OC(C)=O)C(C)(C)C1,90.4,95.9,95.4,82.1,.,99.1
O=C(NNC1CC(=O)N(c2ccccc2)C1=O)c1ccc(COc2ccccc2Cl)o1 (centres undefined),.,93.1,.,96.9,.,.
CC(=O)Oc1ccc(N2C(=O)C3C(C2=O)C2(C)C=CC3(C)O2)cc1 (centres undefined),2.3*,.,27.0*,.,0.768,94.7
CCc1cc2cc(C(=O)N3CCN(Cc4ccccc4)CC3)sc2s1,98.6,102.7,93.0,97.3,-4.77*,87.3
O=C(NCCc1ccccc1)c1cc2sccc2n1Cc1ccccc1,71.3,99.8,92.2,96.9,-0.873,98.0
CC(C)(C)c1ccc(S(=O)(=O)N2CCC(c3nc4ccc(Cl)cc4[nH]3)CC2)cc1,34.6*,46.6,85.3,67.2,-4.59*,66.9
CCOC(=O)CSc1nc2ccccc2c(=O)n1CCC(=O)NCCc1ccc(OC)c(OC)c1,95.1,3.2*,104.2,3.2*,-0.286,92.8
C=C1CCN([C@@H](Cc2ccccc2)C(=O)NCCCc2ccccc2)S(=O)(=O)c2ccccc21,.,.,.,.,-4.47*,.
CCCc1nc2ccccc2c(C(=O)OCC(=O)NCc2ccco2)c1CC,70.7,106.3,94.2,88.4,-1.98,90.4
CCCN(CCO)Cc1cccc(Br)c1,87.3,92.3,38.2*,98.1,0.0862,87.6
CC(C)CCNC(=O)NC(=O)CSc1nnc(COc2ccccc2Cl)o1,78.7,100.9,99.2,92.2,-4.77*,104.8
CCCCNS(=O)(=O)c1ccc2nc(-c3cccnc3)cc(C(=O)NC3CC3)c2c1,.,0.4*,.,0.3*,.,.
CN(CCOc1ccc(-c2ccn(S(=O)(=O)c3c(Cl)cccc3Cl)n2)cc1)c1ccccn1,.,81.5,.,84.5,-0.708,.
O=C(Nc1nnc(-c2ccccc2Cl)s1)C1CCN(S(=O)(=O)c2ccc(Cl)cc2)CC1,.,87.2,.,85.0,.,.
Cc1ccc(C)c(N2CCN(C(=O)CCCN3C(=S)NC(C)(C)CC3C)CC2)c1 (centres undefined),.,40.0,.,23.5,.,.
CS(=O)(=O)CCC(C(=O)OCc1ccc(Cl)cc1)N1C(=O)c2ccccc2C1=O (centres undefined),.,108.8,.,91.5,.,.

# Screening results as filed in PubChem.
